pIC50: −log10 of the molar value. Active and inactive are the calls of the source. No cut-off for these calls is given here.
Experiments:
HOS [1] = assay: Cytotoxicity against human HOS cells after 3 days by SRB assay; type: functional, cell-based; details: 72 h
In short: (§1)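 Freshly trypsinized cells were seeded at 1500-7500 cells per well with test compound added from DMSO-diluted stock and cultured for 3 days. Attached cells were fixed with cold 50% trichloroacetic acid, stained with 0.4% sulforhodamine B, and the bound dye was solubilized and read at 562 nm. IC50 is the concentration giving a 50% drop in absorbance, or growth, relative to untreated cells.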

A549 [2] = assay: Cytotoxicity against human A549 cells after 3 days by SRB assay; type: functional, cell-based; details: A549, 72 h; in short: as §1
CAKI-1 [3] = assay: Cytotoxicity against human Caki1 cells after 3 days by SRB assay; type: functional, cell-based; details: CAKI-1, 72 h; in short: as §1
[4] = Cytotoxicity against vincristine-resistant human KBVIN cells after 3 days by SRB assay; type: functional, cell-based; details: 72 h; in short: as §1
1A9 [5] = assay: Cytotoxicity against human 1A9 cells after 3 days by SRB assay; type: functional, cell-based; details: 1A9, 72 h; in short: as §1
KB [6] = assay: Cytotoxicity against camptothecin-resistant human KB cells after 3 days by SRB assay; type: functional, cell-based; details: 72 h; in short: as §1
KB [7] = assay: Cytotoxicity against etoposide-resistant human KB cells after 3 days by SRB assay; type: functional, cell-based; details: 72 h; in short: as §1
1A9 [8] = assay: Cytotoxicity against paclitaxel-resistant human 1A9 cells after 3 days by SRB assay; type: functional, cell-based; details: 1A9, 72 h; in short: as §1
KB [9] = assay: Cytotoxicity against human KB cells after 3 days by SRB assay; type: functional, cell-based; details: 72 h; in short: as §1
[10] = Cytotoxicity against human U87MG cells after 3 days by SRB assay; type: functional, cell-based, U-87MG ATCC; details: U-87 MG, 72 h; in short: as §1
MCF7 [11] = assay: Cytotoxicity against human MCF7 cells after 3 days by SRB assay; type: functional, cell-based; details: MCF7, 72 h; in short: as §1
CAKI-1 [12] = assay: Cytotoxicity against human Caki1 cells at 10 uM after 3 days by SRB assay; type: functional; details: for inhibition at 10 µM: CAKI-1, 72 h
KB [13] = assay: Cytotoxicity against human KB cells at 10 uM after 3 days by SRB assay; type: functional
KB [14] = assay: Cytotoxicity against etoposide-resistant human KB cells at 10 uM after 3 days by SRB assay; type: functional
1A9 [15] = assay: Cytotoxicity against paclitaxel-resistant human 1A9 cells at 10 uM after 3 days by SRB assay; type: functional; details: for inhibition at 10 µM: 1A9, 72 h
KB [16] = assay: Cytotoxicity against vincristine-resistant human KBVIN cells at 10 uM after 3 days by SRB assay; type: functional
1A9 [17] = assay: Cytotoxicity against human 1A9 cells at 10 uM after 3 days by SRB assay; type: functional, cell-based
MCF7 [18] = assay: Cytotoxicity against human MCF7 cells at 10 uM after 3 days by SRB assay; type: functional; details: MCF7, 72 h
A549 [19] = assay: Cytotoxicity against human A549 cells at 10 uM after 3 days by SRB assay; type: functional
HOS [20] = assay: Cytotoxicity against human HOS cells at 10 uM after 3 days by SRB assay; type: functional, cell-based
KB [21] = assay: Cytotoxicity against camptothecin-resistant human KB cells at 10 uM after 3 days by SRB assay; type: functional, cell-based
[22] = (§2) Cytotoxicity against human U87MG cells at 10 uM after 3 days by SRB assay; type: functional, U-87MG ATCC; details: U-87 MG, 72 h
U-87MG ATCC = assay: as §2; type: functional

SMILES	pIC50 (HOS [1])	pIC50 (A549 [2])	pIC50 (CAKI-1 [3])	pIC50 [4]	pIC50 (1A9 [5])	pIC50 (KB [6])	pIC50 (KB [7])	pIC50 (1A9 [8])	pIC50 (KB [9])	pIC50 [10]	pIC50 (MCF7 [11])	inhibition at 10 µM (CAKI-1 [12]) [%]	Activity (KB [13])	Activity (KB [14])	Activity (KB [16])	Activity (KB [21])	other results
C=C(C)C1CC2=C(O1)c1ccccc1C(=O)C2=O (configuration not stated)	5.40	5.57	5.02	5.41	5.68	5.66	5.52	5.64	5.52	5.47	5.92	–	–	–	–	–	–
C=C(C)C1CC2=C(O1)C(=O)c1ccccc1C2=O (stereo not drawn) [DEHYDROISO-ALPHA-LAPACHONE]	5.44	5.19	< 5.00	5.24	5.59	5.49	5.46	5.55	5.39	5.59	5.92	26	–	–	–	–	–
C=C(C)C1CC2=C(O1)c1cccc(OC)c1C(=O)C2=O (configuration not stated) [LANTALUCRATIN A]	5.32	5.48	–	< 5.30	5.41	5.68	< 5.30	< 5.30	< 5.30	5.33	5.80	–	–	–	–	–	inhibition at 10 µM (KB [13]; 72 h): 46%; inhibition at 10 µM (KB [14]; 72 h): 43%; inhibition at 10 µM (1A9 [15]): 45%; inhibition at 10 µM (KB [16]; 72 h): 17%; Activity (CAKI-1 [12]): inactive
C=C(C)C1CC2=C(O1)c1cccc(O)c1C(=O)C2=O (configuration not stated) [LANTALUCRATIN B]	5.60	5.74	< 5.30	5.62	5.82	6.00	5.68	5.68	5.64	5.72	6.00	16	–	–	–	–	–
C=C(C)C1CC2=C(O1)c1ccc(O)cc1C(=O)C2=O (configuration not stated) [LANTALUCRATIN C]	5.33	5.22	–	5.20	5.03	5.28	5.24	5.19	5.16	5.14	5.31	–	–	–	–	–	–
C=C(C)C(O)CC1=C(OC)C(=O)c2c(OC)cccc2C1=O (configuration not stated) [LANTALUCRATIN D]	–	< 5.00	–	–	–	–	–	< 5.00	–	< 5.00	< 5.00	–	inactive	inactive	inactive	inactive	Activity (1A9 [17]): inactive; inhibition at 10 µM (MCF7 [18]): 20%; inhibition at 10 µM (A549 [19]; A549, 72 h): 7%; Activity (HOS [20]): inactive; inhibition at 10 µM (1A9 [15]): 14%; Activity (CAKI-1 [12]): inactive; inhibition at 10 µM [22]: 8%
C=C(C)C(O)CC1=C(OC)C(=O)c2c(OC)ccc(O)c2C1=O (configuration not stated) [LANTALUCRATIN E]	5.06	5.06	< 5.00	–	5.89	–	–	5.60	–	5.15	5.26	8	inactive	inactive	inactive	inactive	–
C=C(C)C(O)CC1=C(OC)C(=O)c2cc(OC)c(O)c(O)c2C1=O (configuration not stated) [LANTALUCRATIN F]	–	–	< 5.00	–	–	–	–	–	–	–	< 5.00	13	inactive	inactive	inactive	inactive	Activity (1A9 [17]): inactive; inhibition at 10 µM (MCF7 [18]): 9%; Activity (A549 [19]): inactive; Activity (HOS [20]): inactive; Activity (1A9 [15]): inactive; Activity (U-87MG ATCC): inactive
CC1(C)CCC2=C(O1)c1ccccc1C(=O)C2=O [LAPACHONE]	5.85	5.82	< 5.30	5.66	6.10	6.00	5.74	6.10	5.92	5.70	6.10	42	–	–	–	–	–

Source: ChEMBL document CHEMBL1151231, “Antitumor agents. 233. Lantalucratins A-F, new cytotoxic naphthoquinones from Lantana involucrata” (J Nat Prod, 2004)
